Source: ChEMBL document CHEMBL1157223, “Lupeol long-chain fatty acid esters with antimalarial activity from Holarrhena floribunda” (J Nat Prod, 2006)
Converted amounts (≈) assume the structure as drawn. “And” between values parts separate entries of the source, which are not always exact repeats. Equal values may be shown once.

How the values were obtained:
[1] = tested on: Plasmodium falciparum; experiment: Antimalarial activity after 24 hrs against chloroquine-sensitive Plasmodium falciparum 3D7 by [3H]hypoxanthine uptake; format: functional, organism-based
Outline: (§1)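 Human type B+ erythrocytes at 2% parasitemia and 4% hematocrit in RPMI-1640 (0.5% Albumax II, 16 µM hypoxanthine, HEPES, glucose); after 30 min at 37 °C, drug was added to final 1% parasitemia and 2% hematocrit. Test range 7.8–500 µM, with chloroquine at 3.9–500 nM and final DMSO under 2%. Incubation was 24 h, then [3H]-hypoxanthine for 18–24 h more; filters were counted. IC50 came from curve fitting, quadruplicates, 2–3 runs.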

[2] = tested on: Plasmodium falciparum; experiment: Antimalarial activity against chloroquine-resistant Plasmodium falciparum FCR3 Gambia as 24 hrs [3H]hypoxanthine uptake; format: functional, organism-based; conditions: FCR-3/Gambia; outline: as §1
[3] = tested on: Plasmodium falciparum; experiment: Antimalarial activity after 48 hrs against Plasmodium falciparum W2 by [3H]hypoxanthine uptake
[4] = tested on: Plasmodium falciparum; experiment: Antimalarial activity after 48 hrs against Plasmodium falciparum D6 by [3H]hypoxanthine uptake

| SMILES | IC50 [1] | IC50 [2] | IC50 [3] | IC50 [4] |
| --- | --- | --- | --- | --- |
| C=C(C)[C@@H]1CC[C@]2(C)CC[C@]3(C)[C@H](CC[C@@H]4[C@@]5(C)CC[C@H](OC(=O)COCCCCCCCCCCCCCCCCCCCCCCCC)C(C)(C)[C@@H]5CC[C@]43C)[C@@H]12 | 135 µM | 84 µM and 69000 µg/mL | – | – |
| C=C(C)[C@@H]1CC[C@]2(C)CC[C@]3(C)[C@H](CC[C@@H]4[C@@]5(C)CC[C@H](OC(=O)CC(O)CCCCCCCCCCCCCCCCC)C(C)(C)[C@@H]5CC[C@]43C)[C@@H]12 (stereo not given in full) | 282 µM | 269 µM | – | – |
| C=C(C)[C@@H]1CC[C@]2(C)CC[C@]3(C)[C@H](CC[C@@H]4[C@@]5(C)CC[C@H](O)C(C)(C)[C@@H]5CC[C@]43C)[C@@H]12 [LUPEOL] | 106 µM and 45000 µg/mL | 97 µM and 41000 µg/mL | – | – |
| OC(c1cc(C(F)(F)F)nc2c(C(F)(F)F)cccc12)C1CCCCN1 (stereo not given) [MEFLOQUINE] | – | – | 28.5 µg/mL (≈ 75.3 µM) | 2550 µg/mL (≈ 6740 µM) |
| C=C[C@H]1CN2CC[C@H]1C[C@H]2[C@H](O)c1ccnc2ccc(OC)cc12 [QUININE] | – | – | 67 µg/mL (≈ 207 µM) | 25 µg/mL (≈ 77.1 µM) |
